# Legend:
# [1] = target: T1, Angiotensin-converting enzyme (Rattus norvegicus, UniProt P47820); assay: Inhibitory activity against angiotensin I converting enzyme
# T1 sequence (P47820 whole entry): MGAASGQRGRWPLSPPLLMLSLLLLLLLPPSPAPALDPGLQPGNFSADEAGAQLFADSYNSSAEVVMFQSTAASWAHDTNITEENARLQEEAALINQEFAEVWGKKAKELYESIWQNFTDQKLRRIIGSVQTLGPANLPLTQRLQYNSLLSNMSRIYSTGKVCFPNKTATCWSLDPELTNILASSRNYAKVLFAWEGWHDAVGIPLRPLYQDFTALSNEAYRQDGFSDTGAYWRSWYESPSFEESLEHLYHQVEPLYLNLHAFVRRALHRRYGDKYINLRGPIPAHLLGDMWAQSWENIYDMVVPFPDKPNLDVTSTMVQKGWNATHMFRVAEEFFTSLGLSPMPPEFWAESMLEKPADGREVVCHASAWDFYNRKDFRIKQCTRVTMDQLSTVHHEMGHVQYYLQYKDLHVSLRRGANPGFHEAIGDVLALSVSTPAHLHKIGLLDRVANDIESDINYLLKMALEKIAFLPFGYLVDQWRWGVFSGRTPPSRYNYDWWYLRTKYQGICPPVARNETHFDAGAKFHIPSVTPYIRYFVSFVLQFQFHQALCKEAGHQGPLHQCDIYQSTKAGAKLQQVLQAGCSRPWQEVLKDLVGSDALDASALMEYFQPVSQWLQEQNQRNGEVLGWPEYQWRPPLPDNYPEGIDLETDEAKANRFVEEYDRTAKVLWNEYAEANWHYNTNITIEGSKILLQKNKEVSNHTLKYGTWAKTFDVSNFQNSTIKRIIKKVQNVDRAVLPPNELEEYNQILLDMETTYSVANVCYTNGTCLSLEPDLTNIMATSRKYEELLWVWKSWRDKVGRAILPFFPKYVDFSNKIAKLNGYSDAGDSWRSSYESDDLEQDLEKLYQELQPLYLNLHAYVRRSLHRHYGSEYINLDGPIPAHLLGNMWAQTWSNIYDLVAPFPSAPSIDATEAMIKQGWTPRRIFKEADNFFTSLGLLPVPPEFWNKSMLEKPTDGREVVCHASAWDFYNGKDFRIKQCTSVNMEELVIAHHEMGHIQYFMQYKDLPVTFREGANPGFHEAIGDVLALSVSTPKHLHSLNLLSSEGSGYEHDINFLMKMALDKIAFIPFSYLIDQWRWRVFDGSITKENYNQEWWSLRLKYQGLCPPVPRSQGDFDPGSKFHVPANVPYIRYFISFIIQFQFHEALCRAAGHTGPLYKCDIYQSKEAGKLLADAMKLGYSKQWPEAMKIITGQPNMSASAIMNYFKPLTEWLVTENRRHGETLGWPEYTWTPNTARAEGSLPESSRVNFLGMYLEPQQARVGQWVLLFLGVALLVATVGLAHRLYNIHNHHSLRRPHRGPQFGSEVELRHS
# Procedure, shortened: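 Rat testis enzyme purified to homogeneity, 0.02 pmol/100 µL final, preincubated 15 min at 37 °C with varied inhibitor levels in 50 mM Tris-HCl pH 8.0. N-Cbz-Phe-His-Leu then added to 0.05 mM final and run 15 min. Stopped with 2 M NaOH, His-Leu measured fluorimetrically (ex 365, em 495 nm) against a His-Leu calibration curve. IC50 as mean ± SEM of three independent determinations, each in triplicate.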
# Neprilysin = target: T2, Neprilysin (Oryctolagus cuniculus, UniProt P08049); assay: Inhibitory activity was tested against neutral endopeptidase
# T2 sequence (P08049 whole entry): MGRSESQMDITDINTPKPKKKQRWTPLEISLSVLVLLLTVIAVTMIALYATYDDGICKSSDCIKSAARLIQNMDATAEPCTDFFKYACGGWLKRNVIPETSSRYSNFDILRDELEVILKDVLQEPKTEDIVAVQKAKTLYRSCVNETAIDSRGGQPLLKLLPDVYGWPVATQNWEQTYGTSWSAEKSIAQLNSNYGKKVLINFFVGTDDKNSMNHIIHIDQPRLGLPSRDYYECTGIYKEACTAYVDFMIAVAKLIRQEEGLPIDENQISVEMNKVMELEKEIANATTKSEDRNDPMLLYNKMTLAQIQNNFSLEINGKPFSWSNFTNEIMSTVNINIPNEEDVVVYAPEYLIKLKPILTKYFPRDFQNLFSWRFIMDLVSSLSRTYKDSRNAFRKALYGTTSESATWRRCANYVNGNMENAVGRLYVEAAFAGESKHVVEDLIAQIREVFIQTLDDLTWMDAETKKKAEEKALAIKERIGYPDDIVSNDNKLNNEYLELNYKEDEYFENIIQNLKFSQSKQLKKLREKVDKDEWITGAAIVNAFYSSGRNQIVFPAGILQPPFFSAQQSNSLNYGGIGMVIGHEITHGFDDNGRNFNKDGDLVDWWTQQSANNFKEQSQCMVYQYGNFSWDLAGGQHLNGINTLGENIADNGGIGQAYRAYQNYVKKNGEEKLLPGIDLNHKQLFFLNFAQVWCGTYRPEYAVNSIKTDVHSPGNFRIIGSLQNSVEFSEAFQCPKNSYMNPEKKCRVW
# Procedure, shortened: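 Rabbit kidney enzyme purified to homogeneity, 1 pmol/100 µL final, preincubated 15 min at 25 °C with or without rising inhibitor concentrations in 50 mM Tris-HCl pH 7.4. [3H]Tyr-D-Ala2-Leu-enkephalin then added to 20 nM final and run 30 min. Stopped with 0.5 M HCl, tritiated metabolites separated on polystyrene beads. IC50 as mean ± SEM of three independent determinations, each in triplicate.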
Compound,IC50 [1] [nM],IC50 (Neprilysin) [nM]
C=C(C)[C@@H]1CC[C@]2(C(=O)N[C@H](C(=O)O)[C@@H](C)CC)CC[C@]3(C)[C@H](CC[C@@H]4[C@@]5(C)CC[C@H](O)C(C)(C)[C@@H]5CC[C@]43C)[C@@H]12,6.3,5.5
CC[C@H](C)[C@H](S)C(=O)N[C@H](C(=O)N[C@@H](Cc1ccc(O)cc1)C(=O)O)C(C)C,1.9,5.3
CC[C@H](C)[C@H](NC(=O)[C@@H](S)C(C)C)C(=O)N1C(C(=O)O)CC2CCCCC21 (stereo not given in full),28,175
CC(C)(NC(=O)[C@@H](S)CCc1ccccc1)C(=O)N1CCCC1C(=O)O (stereo not given in full),1.6,46
CC(C)[C@H](NC(=O)[C@@H](S)Cc1ccccc1)C(=O)N1CCCC1C(=O)O (stereo not given in full),0.85,24
C[C@H](NC(=O)[C@@H](S)Cc1ccccc1)C(=O)N1CCCC1,150,22
C[C@H](NC(=O)[C@@H](S)Cc1ccccc1)C(=O)O,40,4
CC[C@@H](C)[C@H](NC(=O)[C@@H](S)c1ccccc1)C(=O)N1CCCC1C(=O)O (stereo not given in full),28,130
CC[C@@H](C)[C@H](NC(=O)[C@@H](S)Cc1ccccc1)C(=O)N1CCCC1C(=O)O (stereo not given in full),1.7,24
C[C@H](NC(=O)[C@@H](S)Cc1ccccc1)C(=O)N1C(C(=O)O)CC2CCCCC21 (stereo not given in full),0.4,5.3
C[C@H](NC(=O)[C@H](Cc1ccccc1)NC(=O)[C@@H](S)Cc1ccccc1)C(=O)O,7.1,2.3
CC[C@H](C)[C@H](S)C(=O)N[C@H](C(=O)N1CCC[C@H]1C(=O)O)C(C)C,0.58,190
C[C@H](NC(=O)[C@H](Cc1ccccc1)NC(=O)CS)C(=O)O,220,14
CC[C@@H](C)[C@H](NC(=O)[C@@H](S)C(C)C)C(=O)N[C@@H](Cc1ccc(O)cc1)C(=O)O,0.26,1.4
CC[C@H](C)[C@H](S)C(=O)N[C@@H](C)C(=O)N1c2ccccc2CC1C(=O)O (stereo not given in full),3.3,180
O=C(NC1(C(=O)O)CCCC1)[C@H](Cc1ccccc1)NC(=O)[C@@H](S)Cc1ccccc1,30,45
C[C@H](NC(=O)[C@@H](S)Cc1ccccc1)C(=O)N1CCCCC1C(=O)O (stereo not given in full),1.6,9.5
CC(c1ccccc1)[C@H](S)C(=O)N[C@H](C(=O)N1CCCC[C@H]1C(=O)O)C(C)C (stereo not given in full),110,180
O=C(O)C1CCCN1C(=O)[C@H](Cc1ccccc1)NC(=O)[C@@H](S)Cc1ccccc1 (stereo not given in full),1.1,30
C[C@H](NC(=O)[C@@H](S)Cc1ccccc1)C(=O)N1CCC[C@H]1C(=O)O,0.3,3.8
C[C@H](NC(=O)[C@@H](S)CCc1ccccc1)C(=O)N1CCCC1C(=O)O (stereo not given in full),0.35,20
CC(C)[C@H](NC(=O)[C@@H](S)Cc1ccccc1)C(=O)N1CC(O)CC1C(=O)O (stereo not given in full),100,63
C[C@H](NC(=O)[C@H](S)Cc1ccccc1)C(=O)N1CCC[C@H]1C(=O)O,25,1.3

# Now from value to molecule:
IC50 [1] [nM],IC50 (Neprilysin) [nM],Compound
33,32,CC[C@@H](C)[C@H](S)C(=O)N[C@H](C(=O)N[C@@H](Cc1ccc(O)cc1)C(=O)O)C(C)c1ccccc1 (stereo not given in full)
3.5,4.5,CC[C@H](C)[C@H](NC(=O)[C@@H](S)c1ccccc1)C(=O)N[C@@H](Cc1ccc(O)cc1)C(=O)O
10,3.5,CC[C@H](C)[C@H](S)C(=O)N[C@@H](Cc1ccccc1)C(=O)N[C@@H](Cc1ccc(O)cc1)C(=O)O
3,2.2,CC(C)C[C@H](NC(=O)[C@@H](S)Cc1ccccc1)C(=O)N[C@@H](Cc1ccc(O)cc1)C(=O)O
44,23,O=C(O)[C@H](Cc1ccccc1)NC(=O)[C@@H](S)Cc1ccccc1
2.5,3,CC[C@H](C)[C@H](NC(=O)[C@@H](S)Cc1ccccc1)C(=O)N[C@@H](Cc1ccc(O)cc1)C(=O)O
1.5,20,O=C(O)[C@H](Cc1ccc(O)cc1)NC(=O)[C@H](Cc1ccccc1)NC(=O)[C@@H](S)CCc1ccccc1
7.9,50,O=C(O)[C@H](Cc1c[nH]c2ccccc12)NC(=O)[C@H](Cc1ccccc1)NC(=O)[C@@H](S)Cc1ccccc1
4,3.6,CC(C)[C@H](NC(=O)[C@@H](S)Cc1ccccc1)C(=O)N[C@@H](Cc1ccc(O)cc1)C(=O)O
50,120,O=C(O)[C@H](Cc1cccc2ccccc12)NC(=O)[C@H](Cc1ccccc1)NC(=O)[C@@H](S)Cc1ccccc1
7.1,4.1,CC[C@@H](C)[C@H](NC(=O)[C@@H](S)C(C)OCc1ccccc1)C(=O)N[C@@H](Cc1ccc(O)cc1)C(=O)O (stereo not given in full)
14,40,O=C(O)[C@H](CSCc1ccccc1)NC(=O)[C@H](Cc1ccccc1)NC(=O)[C@@H](S)Cc1ccccc1
4,2.8,CCCC[C@H](NC(=O)[C@@H](S)Cc1ccccc1)C(=O)N[C@@H](Cc1ccc(O)cc1)C(=O)O
5.6,2.9,O=C(O)[C@H](Cc1ccc(O)cc1)NC(=O)[C@H](Cc1ccccc1)NC(=O)[C@@H](S)Cc1ccccc1
1.6,10,CC(C)[C@H](NC(=O)[C@@H](S)CCc1ccccc1)C(=O)N[C@@H](Cc1ccc(O)cc1)C(=O)O
34,100,CC(OCc1ccccc1)[C@H](NC(=O)[C@@H](S)Cc1ccccc1)C(=O)N[C@@H](Cc1ccc(O)cc1)C(=O)O (stereo not given in full)
12,50,O=C(O)[C@H](COCc1ccccc1)NC(=O)[C@H](Cc1ccccc1)NC(=O)[C@@H](S)Cc1ccccc1
